Results: the RNAGym collection of RNA variant scans (doi:10.1038/s41586-018-0170-7)

B1: tRNA (parent)
chain: GUUCCGUUGGCGUAAUGGUAACGCGUCUCCCUCCUAAGGAGAAGACUGCGGGUUCGAGUCCCGUACGGAACG

Variants of: B1
Experiment: yeast fitness, log relative to wild type (ln ratio); higher = fitter; tRNA-Arg(CCU), competitive growth, 37 C, 1 M NaCl
In short: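 For each genotype, fitness is defined as the natural log of its generation number over the wild type's. The tRNA-Arg(CCU) variant library was on a HIS3 centromeric plasmid in BY4742 with the chromosomal gene removed, and pools were first grown 4 generations in SC-HIS at 30 °C and then ~6.5 generations (~26.5 h) in SC-HIS 1M NaCl at 37 °C. Generations were calculated from OD-scaled log2 output/input frequency, weighted by inverse variance across replicates, using counts from 125 bp paired-end Illumina sequencing.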

Variant | yeast fitness (ln)
ACUCCUUUGGCGUAAUGGUAACGCGUUUCCCUCCUAAGGAGACGAUUGCGGGUUCGAGUCCCGUAUGGAGUG [G1A U2C G6U C27U A43C C46U C66U A70G C71U] | -0.0871
AUUCCAUUGGCGUAAUGGUAACGCGUUUCCCUCCUAAGGAGACGAUUGCGGGUUCGAGUCCCGUACGGAACG [G1A G6A C27U A43C C46U] | -0.233
GUUCCAUUGGCGUAAUGGUAACGCGUUUCCCUCCUAAGGAGAAGACUGCGGGUUCGAGUCCCGUACGGGGCG [G6A C27U A69G A70G] | -0.12
GUUCCUUUGGCGUAAUGGUAACGCGUCUCCCUCCUAAGGAGACGAUUGCGGGUUCGAGUCCCGUAAGGGAUG [G6U A43C C46U C66A A69G C71U] | -0.548
AGUCCUUUGGCGUAAUGGUAACGCGUCUCCCUCCUAAGGAGAAGACUGCGGGUUCGAGUCCCGUAUGGAACG [G1A U2G G6U C66U] | -0.203
AGUCCUUUGGCGUAAUGGUAACGCGUCUCCCUCCUAAGGAGAAGAUUGCGGGUUCGAGUCCCGUAUGGAUUG [G1A U2G G6U C46U C66U A70U C71U] | -0.722
GGUCCUUUGGCGUAAUGGUAACGCGUUUCCCUCCUAAGGAGAAGACUGCGGGUUCGAGUCCCGUACGGAACG [U2G G6U C27U] | -0.0917
AUUCCGUUGGCGUAAUGGUAACGCGUUUCCCUCCUAAGGAGACGAUUGCGGGUUCGAGUCCCGUACGGGGCG [G1A C27U A43C C46U A69G A70G] | -0.183
AGUCCGUUGGCGUAAUGGUAACGCGUCUCCCUCCUAAGGAGAAGACUGCGGGUUCGAGUCCCGUACGGGUUG [G1A U2G A69G A70U C71U] | -0.0282
GCUCCGUUGGCGUAAUGGUAACGCGUUUCCCUCCUAAGGAGACGAUUGCGGGUUCGAGUCCCGUACGGGUUG [U2C C27U A43C C46U A69G A70U C71U] | -0.307
AUUCCAUUGGCGUAAUGGUAACGCGUCUCCCUCCUAAGGAGACGAUUGCGGGUUCGAGUCCCGUACGGGGUG [G1A G6A A43C C46U A69G A70G C71U] | -0.252
GUUCCUUUGGCGUAAUGGUAACGCGUUUCCCUCCUAAGGAGACGACUGCGGGUUCGAGUCCCGUAAGGGAUG [G6U C27U A43C C66A A69G C71U] | -0.333
AUUCCGUUGGCGUAAUGGUAACGCGUCUCCCUCCUAAGGAGACGACUGCGGGUUCGAGUCCCGUACGGGUCG [G1A A43C A69G A70U] | -0.257
GCUCCGUUGGCGUAAUGGUAACGCGUUUCCCUCCUAAGGAGAAGAUUGCGGGUUCGAGUCCCGUAUGGGGCG [U2C C27U C46U C66U A69G A70G] | -0.0845
GCUCCAUUGGCGUAAUGGUAACGCGUCUCCCUCCUAAGGAGACGACUGCGGGUUCGAGUCCCGUACGGAAUG [U2C G6A A43C C71U] | -0.0318
GUUCCAUUGGCGUAAUGGUAACGCGUUUCCCUCCUAAGGAGACGAUUGCGGGUUCGAGUCCCGUACGGAGCG [G6A C27U A43C C46U A70G] | -0.128
GGUCCGUUGGCGUAAUGGUAACGCGUCUCCCUCCUAAGGAGACGACUGCGGGUUCGAGUCCCGUAUGGGGUG [U2G A43C C66U A69G A70G C71U] | -0.304
AUUCCAUUGGCGUAAUGGUAACGCGUCUCCCUCCUAAGGAGACGACUGCGGGUUCGAGUCCCGUAAGGAGUG [G1A G6A A43C C66A A70G C71U] | -0.297
GGUCCUUUGGCGUAAUGGUAACGCGUUUCCCUCCUAAGGAGACGAUUGCGGGUUCGAGUCCCGUAUGGAAUG [U2G G6U C27U A43C C46U C66U C71U] | -0.356

Variant | yeast fitness (ln)
GGUCCUUUGGCGUAAUGGUAACGCGUCUCCCUCCUAAGGAGAAGACUGCGGGUUCGAGUCCCGUACGGAUUG [U2G G6U A70U C71U] | -0.109
GCUCCUUUGGCGUAAUGGUAACGCGUUUCCCUCCUAAGGAGAAGAUUGCGGGUUCGAGUCCCGUACGGAGCG [U2C G6U C27U C46U A70G] | -0.0953
ACUCCAUUGGCGUAAUGGUAACGCGUCUCCCUCCUAAGGAGAAGAUUGCGGGUUCGAGUCCCGUACGGAUUG [G1A U2C G6A C46U A70U C71U] | -0.00949
AGUCCUUUGGCGUAAUGGUAACGCGUCUCCCUCCUAAGGAGAAGAUUGCGGGUUCGAGUCCCGUAAGGAUUG [G1A U2G G6U C46U C66A A70U C71U] | 0.00484
GGUCCGUUGGCGUAAUGGUAACGCGUUUCCCUCCUAAGGAGAAGACUGCGGGUUCGAGUCCCGUAAGGGAUG [U2G C27U C66A A69G C71U] | -0.197
ACUCCGUUGGCGUAAUGGUAACGCGUUUCCCUCCUAAGGAGAAGAUUGCGGGUUCGAGUCCCGUAUGGAACG [G1A U2C C27U C46U C66U] | -0.144
GGUCCGUUGGCGUAAUGGUAACGCGUCUCCCUCCUAAGGAGAAGACUGCGGGUUCGAGUCCCGUAUGGGUUG [U2G C66U A69G A70U C71U] | -0.381
GUUCCGUUGGCGUAAUGGUAACGCGUCUCCCUCCUAAGGAGACGACUGCGGGUUCGAGUCCCGUACGGGAUG [A43C A69G C71U] | -0.138
ACUCCGUUGGCGUAAUGGUAACGCGUUUCCCUCCUAAGGAGAAGAUUGCGGGUUCGAGUCCCGUACGGAGCG [G1A U2C C27U C46U A70G] | -0.0417
GCUCCUUUGGCGUAAUGGUAACGCGUUUCCCUCCUAAGGAGACGAUUGCGGGUUCGAGUCCCGUACGGGUCG [U2C G6U C27U A43C C46U A69G A70U] | -0.126
ACUCCUUUGGCGUAAUGGUAACGCGUUUCCCUCCUAAGGAGAAGAUUGCGGGUUCGAGUCCCGUAAGGAGUG [G1A U2C G6U C27U C46U C66A A70G C71U] | -0.0279
AUUCCUUUGGCGUAAUGGUAACGCGUUUCCCUCCUAAGGAGACGACUGCGGGUUCGAGUCCCGUACGGGGCG [G1A G6U C27U A43C A69G A70G] | -0.536
ACUCCGUUGGCGUAAUGGUAACGCGUUUCCCUCCUAAGGAGACGAUUGCGGGUUCGAGUCCCGUACGGAACG [G1A U2C C27U A43C C46U] | -0.0167
AGUCCUUUGGCGUAAUGGUAACGCGUUUCCCUCCUAAGGAGACGAUUGCGGGUUCGAGUCCCGUAAGGAACG [G1A U2G G6U C27U A43C C46U C66A] | -0.25
GGUCCAUUGGCGUAAUGGUAACGCGUUUCCCUCCUAAGGAGAAGAUUGCGGGUUCGAGUCCCGUACGGGAUG [U2G G6A C27U C46U A69G C71U] | -0.174
GUUCCAUUGGCGUAAUGGUAACGCGUUUCCCUCCUAAGGAGAAGAUUGCGGGUUCGAGUCCCGUACGGGACG [G6A C27U C46U A69G] | -0.183
GGUCCGUUGGCGUAAUGGUAACGCGUCUCCCUCCUAAGGAGACGAUUGCGGGUUCGAGUCCCGUAUGGGGCG [U2G A43C C46U C66U A69G A70G] | -0.173
GGUCCAUUGGCGUAAUGGUAACGCGUUUCCCUCCUAAGGAGAAGAUUGCGGGUUCGAGUCCCGUAAGGGGCG [U2G G6A C27U C46U C66A A69G A70G] | -0.134
GUUCCGUUGGCGUAAUGGUAACGCGUCUCCCUCCUAAGGAGACGACUGCGGGUUCGAGUCCCGUAUGGGUCG [A43C C66U A69G A70U] | -0.224
